Here are results for nine compounds from article PMC10286098 (ACS Omega, 2023).

One data set addresses hDHODH (Homo sapiens, UniProt Q02127). Nature of the data set: hDHODH fluorescence-based. The conditions noted are these: for IC50: IC50 over hDHODH, fluorescence-based assay, 10-dose, 3-fold dilution from 10 μM; for fold of the reported DHODH inhibitory activity of Leflunomide: versus Leflunomide 600 nM. The class given is biochemical. The essentials: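 Contract-run assay in which human DHODH oxidizes L-DHO to orotate, coupled to resazurin conversion to resorufin. Test compounds were run as 10 doses in singlet, with 3-fold dilutions from 10 μM. Reactions ran 60 min at room temperature. Orotate stop mix (5 mM final) was added, then resorufin fluorescence was read.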

The test system of the next data set is MRC-5 cells. The conditions noted are these: MRC-5 normal lung cells, WST-1, mean ± standard error. (Tetrazolium dyes change colour on reduction, which living cells bring about.)
Setting [1] is: A549 cells, WST-1, 24 h, mean ± standard error.
[2] abbreviates: H1299 cells, WST-1, 24 h, mean ± standard error.
[3] abbreviates: H1975 cells, WST-1, 24 h, mean ± standard error.

Values joined by “and” are separate entries in the source; they are usually repeats but may differ in a detail not shown here. Equal entries are not always repeated. Where two headings read alike, the source gives them in different places.

hDHODH, sequence (Q02127 whole entry): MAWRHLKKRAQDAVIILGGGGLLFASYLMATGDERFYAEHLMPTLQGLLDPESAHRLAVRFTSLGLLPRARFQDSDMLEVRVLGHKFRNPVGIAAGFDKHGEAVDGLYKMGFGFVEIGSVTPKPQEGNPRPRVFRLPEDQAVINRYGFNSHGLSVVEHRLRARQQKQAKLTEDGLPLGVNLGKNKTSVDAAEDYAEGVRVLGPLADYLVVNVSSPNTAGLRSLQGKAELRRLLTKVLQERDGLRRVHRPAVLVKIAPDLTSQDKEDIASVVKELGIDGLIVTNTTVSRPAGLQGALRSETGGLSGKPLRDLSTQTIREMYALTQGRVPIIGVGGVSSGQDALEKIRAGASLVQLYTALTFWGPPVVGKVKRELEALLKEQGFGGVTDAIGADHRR

Take `O=C(Nc1cccc(C(F)(F)F)c1)c1c[nH]c2ccc(Nc3cccc([N+](=O)[O-])c3)cc12` [5d, 5-((3-Nitrophenyl)amino)-N-(3-(trifluoromethyl)phenyl)-1H-indole-3-carboxamide]: the TC50 in the data set with A549 cells (setting [1]) was 16 ± 0.4 µM; in the data set on H1299 cells (setting [2]), 18 ± 0.5 µM; in the data set with H1975 cells (setting [3]), 29 ± 4.0 µM.

For `COc1ccc(-c2ccc3[nH]cc(C(=O)Nc4cccc(C(F)(F)F)c4)c3c2)cc1` [4b, 5-(4-Methoxyphenyl)-N-(3-(trifluoromethyl)phenyl)-1H-indole-3-carboxamide], the TC50 in the data set on A549 cells (setting [1]) is 17 ± 0.5 µM; with H1299 cells (setting [2]) it was 17 ± 0.3 µM; with H1975 cells (setting [3]), 35 ± 4.0 µM.

By IC50 is commonly meant the concentration that gives 50% inhibition. Higher therefore signals lower potency. On to `O=C(Nc1cccc(C(F)(F)F)c1)c1c[nH]c2ccc(-c3cccc(CN4CCOCC4)c3)cc12` [compound 4a, 5-(3-(Morpholinomethyl)phenyl)-N-(3-(trifluoromethyl)phenyl)-1H-indole-3-carboxamide], for which the IC50 on hDHODH was 1.2 µM and 1.21 µM. For the same compound, the TC50 in the data set on A549 cells (setting [1]) was 13 ± 0.3 µM; in the data set with H1299 cells (setting [2]) it was 13 ± 0.1 µM; with H1975 cells (setting [3]) it was 23 ± 2.0 µM; in the data set with MRC-5 cells, 17 ± 3.0 µM.

Consider `COc1ccc(Nc2ccc3[nH]cc(C(=O)Nc4cccc(C(F)(F)F)c4)c3c2)cc1OC` [compound 5b, 5-((3,4-Dimethoxyphenyl)amino)-N-(3-(trifluoromethyl)phenyl)-1H-indole-3-carboxamide], for which the figures for the TC50 with A549 cells (setting [1]), with H1299 cells (setting [2]) and with H1975 cells (setting [3]) were 19 ± 0.4 µM, 16 ± 0.6 µM and 25 ± 5.0 µM, respectively.

Take `O=C(Nc1cccc(C(F)(F)F)c1)c1c[nH]c2ccc(Nc3ccc([N+](=O)[O-])cc3)cc12` [compound 5c, 5-((4-Nitrophenyl)amino)-N-(3-(trifluoromethyl)phenyl)-1H-indole-3-carboxamide]: the IC50 against hDHODH is 0.421 µM. On hDHODH, the “fold of the reported DHODH inhibitory activity of Leflunomide” value is 1.5 fold. The TC50 in the data set on A549 cells (setting [1]) was 11 ± 0.5 µM; in the data set with H1299 cells (setting [2]), 11 ± 0.3 µM; in the data set on H1975 cells (setting [3]), 15 ± 1.0 µM; in the data set on MRC-5 cells, 17 ± 0.3 µM.

Consider `O=C(Nc1cccc(C(F)(F)F)c1)c1c[nH]c2ccc(Nc3ccc(O)cc3)cc12` [5a, 5-((4-Hydroxyphenyl)amino)-N-(3-(trifluoromethyl)phenyl)-1H-indole-3-carboxamide], for which the TC50 with A549 cells (setting [1]) was 32 ± 0.9 µM; in the data set on H1299 cells (setting [2]) it was 33 ± 0.7 µM; in the data set on H1975 cells (setting [3]), 33 ± 2.0 µM.

As for `CNC(=O)c1cc(Oc2ccc(NC(=O)Nc3ccc(Cl)c(C(F)(F)F)c3)c(F)c2)ccn1` [Regorafenib, reference compound], the “decrease of cell viability” value with A549 cells (A549, 100 μM, 24 h, preliminary screening (Figure S1)) is reported as “more than 50%”; in the data set on H1299 cells (H1299, 100 μM, 24 h, preliminary screening (Figure S1)), “more than 50%”; in the data set with H1975 cells (H1975, 100 μM, 24 h, preliminary screening (Figure S1)), “more than 50%”. The TC50 with A549 cells (setting [1]) was 13 ± 0.8 µM; with H1299 cells (setting [2]) it was 10 ± 0.4 µM; in the data set on H1975 cells (setting [3]), 16 ± 0.5 µM; with MRC-5 cells, 18 ± 2.0 µM.

For `Cc1oncc1C(=O)Nc1ccc(C(F)(F)F)cc1` [Leflunomide, reference compound], the TC50 in the data set on A549 cells is given as 100 < TC50 <300 μM; in the data set with H1299 cells it was 300 < μM; in the data set with H1975 cells, 100 < μM; with MRC-5 cells it was 300 < μM.

Turning to `O=C(Nc1cccc(C(F)(F)F)c1)c1c[nH]c2ccc(Br)cc12` [compound 3, 5-Bromo-N-(3-(trifluoromethyl)phenyl)-1H-indole-3-carboxamide], the IC50 against hDHODH was 0.195 µM. Moreover, the “fold of the reported DHODH inhibitory activity of Leflunomide” value at hDHODH was 3 fold. In addition, the TC50 with A549 cells (setting [1]) turned out to be 22 ± 1.0 µM; in the data set with H1299 cells (setting [2]), 27 ± 0.8 µM; in the data set with H1975 cells (setting [3]), 28 ± 2.0 µM; in the data set on MRC-5 cells, 45 ± 8.0 µM.
